Published values collected from several papers.
Compare with care: the assays were run in different laboratories.
P2RX7: P2X purinoceptor 7 (P2RX7, Homo sapiens, UniProt Q99572)
IDE: Insulin-degrading enzyme (IDE, Homo sapiens, UniProt P14735)
gag-pol integrase: Gag-Pol polyprotein, integrase (gag-pol, Human immunodeficiency virus 1, UniProt P12497)
TGFBR1: TGF-beta receptor type-1 (TGFBR1, Homo sapiens, UniProt P36897)
MET: Hepatocyte growth factor receptor (MET, Homo sapiens, UniProt P08581)
KCNA5: Potassium voltage-gated channel subfamily A member 5 (KCNA5, Homo sapiens, UniProt P22460)
MMP1: Interstitial collagenase (MMP1, Homo sapiens, UniProt P03956)

| SMILES | target | effect on | mode | method | setting | IC50 [nM] |
| --- | --- | --- | --- | --- | --- | --- |
| COc1ccc(-c2n[nH]c(=S)o2)cc1 | P2RX7 | calcium signal | antagonist |  |  | 8290 |
| O=C(O)C1=CC(=C(c2ccc(O)c(C(=O)O)c2)c2ccc(O)c(C(=O)O)c2)C=CC1=O | Lysosomal acid lipase/cholesteryl ester hydrolase (LIPA, Homo sapiens, UniProt P38571) | enzyme activity | inhibitor |  |  | 1340 |
| COC(=O)CN(CC(=O)N[C@@H](Cc1c[nH]cn1)C(=O)OC)Cc1ccccc1 | IDE | enzyme activity | inhibitor | fluorescence |  | > 100000 |
| CC(C)(C)OC(=O)N1CCC(C(=O)N[C@@H](Cc2ccccc2)C(=O)O)(c2ccc(-c3ccccc3)cc2)CC1 | gag-pol integrase | enzyme activity | inhibitor | TR-FRET |  | 64400 |
| CN1CCN(c2ccc(Nc3ncc4cc(C#N)c(=O)n(C5CCCC5)c4n3)cc2)CC1 | TGFBR1 | enzyme activity | inhibitor |  |  | 1840 |
| CCCN(CCC)S(=O)(=O)c1ccc(-c2n[nH]c(=S)o2)cc1 | P2RX7 | calcium signal | antagonist |  |  | 6110 |
| COC(=O)[C@H](CCCNC(=N)N)NC(=O)CN(CC(=O)O)Cc1ccccc1 | IDE | enzyme activity | inhibitor | fluorescence |  | 36300 |
| CC1(C)CC(=O)C=C(NC(=O)Nc2ccc(O)cc2)C1 | crk3 (Leishmania mexicana, UniProt O15851) | enzyme activity | inhibitor | radiometric |  | 3300 |
| CC1(COc2ccc(CC3SC(=O)NC3=O)cc2)CCCCC1 (stereo not drawn) | Peroxisome proliferator-activated receptor alpha (PPARA, Homo sapiens, UniProt Q07869) | ligand displacement |  | TR-FRET |  | 377000 |
| Cc1cc(Oc2ccc(NC(=O)c3sc(-c4ccccc4)nc3C)cc2)c2nncn2n1 | MET | enzyme activity | inhibitor | mobility shift |  | 880 |
| CC(C)(C)OC(=O)N1CCC(C(=O)N[C@@H](Cc2ccc3ccccc3c2)C(=O)O)(c2ccccc2)CC1 | gag-pol integrase | enzyme activity | inhibitor | TR-FRET |  | 90300 |
| O=C(Nc1ccn(Cc2ccc(O)cc2C(F)(F)F)n1)c1c(F)cccc1F | KCNA5 | ion current | inhibitor |  |  | > 10000 |
| CNC(=O)c1cc2c(Oc3ccc(NC(=O)C4(C(=O)Nc5ccc(F)cc5)CC4)cc3)ccnc2cc1OC | Hepatocyte growth factor receptor (MET, Homo sapiens, UniProt P08581, Y1230H) | enzyme activity | inhibitor | radiometric |  | 5 |
| COC(=O)[C@H](Cc1c[nH]cn1)NC(=O)CN(CCCCc1ccccc1)CC(=O)O | IDE | enzyme activity | inhibitor | fluorescence |  | 600 |
| C[C@H]1C[C@@H](N2C(=N)N[C@](C)(c3cccc(Nc4ccc(C5CC5)nc4)c3Cl)CC2=O)CCO1 | KCNA5 | ion current | inhibitor | patch clamp |  | 4620 |
| Cc1cc(Oc2ccc(NC(=O)c3cc(-c4cccs4)no3)cc2)c2nncn2n1 | MET | enzyme activity | inhibitor | mobility shift |  | 880 |
| COc1ccc(S(=O)(=O)N2Cc3cc(O)c(O)cc3CC2C(=O)NO)cc1 (stereo not drawn) | MMP1 | enzyme activity | inhibitor |  |  | 10000 |

| SMILES | target | effect on | mode | method | setting | IC50 [nM] |
| --- | --- | --- | --- | --- | --- | --- |
| NC(=O)NCCC[C@@H](NS(=O)(=O)c1ccc(OCc2cc(Br)cc(Br)c2)cc1)C(=O)NO | MMP1 | enzyme activity | inhibitor | fluorescence |  | > 500000 |
| Cc1nc2ccc(Br)cc2c(-c2ccc(Cl)cc2)c1C(OC(C)(C)C)C(=O)O (stereo not drawn) | gag-pol integrase | enzyme activity | inhibitor | TR-FRET |  | 120 |
| CN(C)C(=O)[C@H](Cc1c[nH]cn1)NC(=O)CN(CC(=O)O)Cc1ccccc1 | IDE | enzyme activity | inhibitor | fluorescence |  | 6900 |
| CCOC(=O)CC1=C/C(=C\c2ccc(-c3ccccc3)cc2)c2ccc(F)cc21 | Prostaglandin G/H synthase 2 (Ptgs2, Mus musculus, UniProt Q05769) | enzyme activity | inhibitor |  |  | ~10000 |
| Nc1ncnc2c1c(COc1cccc(Cl)c1)nn2C1CCOCC1 | TGFBR1 | cell-free assay |  | TR-FRET |  | 820 |
| Sc1nnc(-c2ccccn2)o1 | P2RX7 | calcium signal | antagonist |  |  | 11800 |
| CNCCCC(c1ccccc1)(c1ccccc1)c1ccccc1 | Kinesin-like protein KIF11 (KIF11, Homo sapiens, UniProt P52732) | ATPase activity | inhibitor |  |  | 386 |
| Cc1cnc(-c2ccc(-c3ccc(NC(=O)Nc4c(F)cc(F)cc4F)cc3F)c3c2C(=O)NC3)[nH]1 | MET | enzyme activity | inhibitor |  |  | 13.6 |
| Cc1noc([C@H](Cc2c[nH]cn2)NC(=O)CN(CCCc2ccccc2)CC(=O)O)n1 | IDE | enzyme activity | inhibitor | fluorescence |  | 500 |
| CC[C@H](C)[C@H](NC(C)=O)C(=O)N[C@@H](CCC(=O)O)C(=O)N[C@H](C(=O)N[C@H](C=O)CC(=O)O)[C@@H](C)O | Caspase-9 (CASP9, Homo sapiens, UniProt P55211) | enzyme activity | inhibitor |  |  | 21.7 |
| O=C(O)CN(CC(=O)N[C@@H](Cc1c[nH]cn1)C(=O)NCc1ccccc1)Cc1ccccc1 | IDE | enzyme activity | inhibitor | fluorescence |  | 1400 |
| CC(C)C[C@H](NC(=O)[C@H](Cc1ccccc1)NC(=O)[C@H](Cc1ccc(O)cc1)NC(=O)CNC(=O)[C@H](CCCNC(=N)N)NC(=O)[C@H](CO)NC(=O)[C@H](CCC(N)=O)NC(=O)[C@H](CO)NC(=O)[C@H](C)NC(=O)[C@H](Cc1ccccc1)NC(=O)[C@@H]1CCCN1C(=O)[C@H](CO)NC(=O)[C@H](CCC(N)=O)NC(=O)[C@H](Cc1ccccc1)NC(=O)[C@H](CCC(=O)O)NC(=O)[C@H](CCC(=O)O)NC(=O)[C@H](CC(=O)O)NC(=O)[C@@H](NC(=O)[C@H](CCCNC(=N)N)NC(=O)[C@@H](N)Cc1ccccc1)C(C)C)C(=O)N[C@@H](Cc1ccccc1)C(=O)N[C@@H](CCCNC(=N)N)C(=O)N1CCC[C@H]1C(=O)N[C@@H](CCCNC(=N)N)C(=O)N[C@@H](CC(N)=O)C(N)=O | Neuromedin-U receptor 2 (NMUR2, Homo sapiens, UniProt Q9GZQ4) | ligand displacement |  | radioligand | cell membranes | 0.22 |
| CCCCCCN(CC(=O)O)CC(=O)N[C@@H](Cc1c[nH]cn1)C(=O)OC | IDE | enzyme activity | inhibitor | fluorescence |  | 400 |
| CCC[C@H](NC(=O)C1CN(C)C1)c1ncc(-c2cc3ccccc3nc2OC)[nH]1 | Histone deacetylase 3 (HDAC3, Homo sapiens, UniProt O15379) | enzyme activity | inhibitor | fluorescence |  | 160 |
| COC(=O)[C@H](Cc1c[nH]cn1)NC(=O)CN(CC(=O)O)Cc1ccc(C)cc1 | IDE | enzyme activity | inhibitor | fluorescence |  | 1700 |
| CC/C=C\C/C=C\C/C=C\C/C=C\C/C=C\CCCC(=O)O | DNA polymerase beta (Rattus norvegicus, UniProt P06766) | enzyme activity | inhibitor |  |  | 88500 |
